Screening data as filed in PubChem.
INS promoter act = TRM-6 insulin promoter activation; TRM-6 cells, insulin promoter eGFP reporter, imaging; plate-scaled: unstimulated 0, stimulated control 100; activation, % at 2 µM; 130,000 tested, 0.81% active;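 active means activation at 2 µM above a set limit, confirmed on inspection of the cell images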;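 further: share of cells whose green reporter signal exceeds an intensity cutoff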
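Test system: human fetal islet-derived TRM-6 cells with tamoxifen-inducible insulin promoter–eGFP reporter. Compound dosing: 2 µM final, single concentration. Incubation: tamoxifen pre-incubation 15 h overnight, then compound exposure 48 h at 37 °C. Signal: fixed-cell fluorescence microscopy, eGFP plus Hoechst.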
Active calls of the source: *; [ ] = remark or other dose. This excerpt belongs to a sample that is enriched for hits.

SMILES	INS promoter act
CC(=O)CC(=O)C1C(=O)N(C)C(=O)N(C)C1=O	-6
O=c1cc(C(F)(F)F)c2cc3c4c(c2o1)CCCN4CCC3	164*
Cc1c2ccncc2c(C)c2c1[nH]c1ccccc12	354*
Cc1cc2ccccc2c(=O)n1CC(=O)NCC(=O)N1CCC2(CC1)OCCO2	-7
O=C(NCc1ccc(C(=O)N2CCC3(CC2)OCCO3)cc1)c1cccc(Br)c1	227*
CC12CN3CC(C)(CN(C1)C31CCOCC1)C2=O	-75
Cc1cccc(C)c1NC(=O)c1cccn(Cc2ccc3c(c2)OC(F)(F)O3)c1=O	7
Cc1ccc(CS(=O)(=O)CCC(=O)N2CCC3(CC2)OCCO3)cc1	9
Cc1nn(-c2ccccc2)c2c1C(c1ccc3c(c1)OCO3)SCC(=O)N2 (stereo not drawn)	-79
CN1/C(=C\C=C2C(=O)NC(=O)NC2=O)C(C)(C)c2ccccc21	0
Cc1noc(C)c1C(=O)N1CCC2(CC1)OCCO2	-8
Clc1cccc(Cl)c1CN1CCN(c2ccccc2)CC1	9
CCP(=S)(CC)c1ccc(N(C)C)cc1	396*
CC1CCC[C@H](O)CCCCCc2cc(O)cc(O)c2C(=O)O1 (stereo partly drawn)	148
CC(C)N(CC(O)c1cccc([N+](=O)[O-])c1)C(C)C (stereo not drawn)	8
O=C1NC(=O)N(c2ccc(Br)cc2)C(=O)/C1=C/c1ccsc1	0
Cc1nn(Cc2ccccc2)c(C)c1C(=O)OCC(=O)NC1CCS(=O)(=O)C1 (stereo not drawn)	7
CC(C)OC(=O)Nc1ccc(N=C(N)N[N+](=O)[O-])cc1	-6
O=Cc1cn(Cc2cccc(F)c2)c2ccccc12	-8
CN1CCN(c2ccccc2N)CC1	4
COc1ccc(/C=C2/C(=O)NC(=O)N(c3ccc(C)c(C)c3)C2=O)cc1CN1C(=O)c2ccccc2C1=O	2
OC1/C(=C/c2ccc(F)cc2)N2CCC1CC2 (stereo not drawn)	0
Cc1cccc(C)c1NC1=NCCCS1	0
O=C(C1CC(=O)N(C2CCCCCCC2)C1)N1CCC2(CC1)OCCO2 (stereo not drawn)	-74
O=c1c2ccccc2nc(-c2ccco2)n1-c1cccnc1	-3
CC1(C)COC(Nc2ccc(Cl)cc2)=N1	5
CCN(CC)c1ccc(N=Cc2c(O)n(-c3cc(OC)ccc3OC)c(=O)[nH]c2=O)cc1	650*
CCC(=NCc1ccco1)c1c(O)[nH]c(=O)[nH]c1=O	9
Cc1ccc(Cc2c(C)nc3nc(SCC(=O)N4CCC5(CC4)OCCO5)nn3c2C)cc1	125*
CC12CCCCC1N(O)CN2O (stereo not drawn)	3
